This note sets out measurements from ChEMBL document CHEMBL1148112, “Inhibition of tumor-promoting effects by poricoic acids G and H and other lanostane-type triterpenes and cytotoxic activity of poricoic acids A and G from Poria cocos” (J Nat Prod, 2002).

For data set [1], the system named is Raji. The data set is described as follows: Inhibition of 12-O-tetradecanoylphorbol-13-acetate induced EBV-early antigen activation in human Raji cells assessed as EA activation at 100 molar ratio after 48 hrs by indirect immunofluorescence method relative to TPA. The conditions noted are these: human gammaherpesvirus 4. The data set is classed as cell-based. Summed up:
(§1)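 Raji cells (EBV genome-carrying, nonproducer) at 1 × 10^6/mL in 10% FBS RPMI 1640, incubated 37 °C for 48 h with n-butyric acid (4 mM) plus 32 pmol TPA (20 ng/mL), compound added in DMSO. EA-positive cells detected by indirect immunofluorescence using NPC patient sera; at least 500 cells counted, run twice, expressed relative to butyric acid + TPA control.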

Data set [2] deals with Raji. The data set is described as follows: Inhibition of 12-O-tetradecanoylphorbol-13-acetate induced EBV-early antigen activation in human Raji cells assessed as EA activation at 1000 molar ratio after 48 hrs by indirect immunofluorescence method relative to TPA. The following applies: human gammaherpesvirus 4. The data set is classed as cell-based. Set-up: scale not given: the % may be the effect or the level left. Summed up:
as §1

For data set [3], the system named is Raji. The data set is described as follows: Inhibition of 12-O-tetradecanoylphorbol-13-acetate induced EBV-early antigen activation in human Raji cells assessed as EA activation at 10 molar ratio after 48 hrs by indirect immunofluorescence method relative to TPA. The data set is classed as cell-based. The following applies: human gammaherpesvirus 4. Summed up:
as §1

Data set [4] has as its system Raji. The experiment in a line: Inhibition of 12-O-tetradecanoylphorbol-13-acetate induced EBV-early antigen activation in human Raji cells assessed as EA activation at 500 molar ratio after 48 hrs by indirect immunofluorescence method relative to TPA. The data set is classed as cell-based. Details: scale not given: the % may be the effect or the level left. The conditions noted are these: human gammaherpesvirus 4. In short, it runs like this: as §1

The nature of data set [5]: Cytotoxicity against human Raji cells assessed as cell viability at 1000 molar ratio. The data set is classed as cell-based. The following applies: read-out: Activity.
Data set [6] is described as follows: Growth inhibition of human NCI60 cells after 48 hrs by sulforhodamine B assay. The conditions noted are these: NCI60, 48 h. The data set is classed as functional. In short, it runs like this: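 NCI 60-cell panel (lung, colon, melanoma, renal, ovarian, brain, leukemia), continuous 48 h exposure, at least five 10-fold dilutions from a top concentration of 10^-4 M; cell growth estimated by sulforhodamine B protein staining.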
(Sulforhodamine B stains cellular protein and so reports cell mass.)

Consider `C=C(CC[C@@H](C(=O)O)[C@H]1[C@H](O)C[C@@]2(C)C3=CC[C@H]4C(C)(C)[C@H](O)CC[C@]4(C)C3=CC[C@]12C)C(C)C`, for which the Remaining EA activation relative to TPA control with Raji [1] was determined as 67%. The Activity with Raji [2] was 0%; in the data set with Raji [4], 25.5%. For the same molecule, in the data set with Raji [3], the EA activation relative to TPA control turned out to be 93.8%. In addition, the viability at 1000 molar ratio in data set [5] came out at 70%.
Taken in the same sequence, the figures for `C=C(CC[C@@H](C(=O)O)[C@H]1[C@H](O)C[C@@]2(C)C3=CC[C@H]4C(C)(C)[C@H](O)CC[C@]4(C)C3=CC[C@]12C)C(C)(C)O` were 51.6%, 0%, 13.2%, 79.4% and 70%.
With `CC1=C(/C=C/C(C)=C/C=C/C(C)=C/C=C/C=C(C)/C=C/C=C(C)/C=C/C2=C(C)CCCC2(C)C)C(C)(C)CCC1`, in the data set on Raji [2], the Activity was 8.6%. In the data set with Raji [3], the EA activation relative to TPA control was 100%.
For the molecule `C=C(CC[C@@H](C(=O)O)[C@H]1[C@H](O)C[C@@]2(C)C3=CC[C@H]4C(C)(C)[C@@H](O)CC[C@]4(C)C3=CC[C@]12C)C(C)C` [DEHYDROTUMULOSIC ACID], in the data set with Raji [1], the Remaining EA activation relative to TPA control is 64.9%. For the same molecule, the Activity was determined as 0% in the data set on Raji [2] and 22.7% in the data set with Raji [4]. In addition, in the data set on Raji [3], the EA activation relative to TPA control is 90.5%. Besides, the viability at 1000 molar ratio in data set [5] came out at 70%.
With `COC(=O)[C@]1(C)CCC[C@]2(C)c3ccc(C(C)C)cc3CC[C@@H]12` [METHYL DEHYDROABIETATE], the Remaining EA activation relative to TPA control in the data set on Raji [1] is 68.3%. In addition, the values for the Activity with Raji [2] and with Raji [4] were 0% and 23.2%, respectively. In the data set with Raji [3], the EA activation relative to TPA control was 91.6%. In data set [5], the viability at 1000 molar ratio amounted to 60%.
Taken in the same sequence, the figures for `C=C(CC[C@@H](C(=O)O)[C@H]1[C@H](O)C[C@@]2(C)C3=CC[C@H]4C(C)(C)C(=O)CC[C@]4(C)C3=CC[C@]12C)C(C)C` [POLYPORENIC ACID B] were 68.7%, 0%, 26.3%, 92.6% and 70%.
Take `C=C(CC[C@@H](C(=O)O)[C@H]1[C@H](O)C[C@@]2(C)C3=CC[C@@H](C(=C)C)[C@](C)(CCC(=O)O)C3=CC[C@]12C)C(C)C` [PORICOIC ACID A]: the Remaining EA activation relative to TPA control in the data set on Raji [1] was 58.9%. In addition, in data set [6], the GI50 was 15 µM. The Activity in the data set on Raji [2] stood at 0%; in the data set on Raji [4], 18.5%. In addition, the EA activation relative to TPA control with Raji [3] was 83.8%. For the same molecule, the viability at 1000 molar ratio in data set [5] was determined as 70%.
With `C=C(C)[C@@H]1CC=C2C(=CC[C@]3(C)[C@@H]([C@@H](CCC=C(C)C)C(=O)O)[C@H](O)C[C@@]23C)[C@@]1(C)CCC(=O)O` [PORICOIC ACID B], the Remaining EA activation relative to TPA control with Raji [1] was 54%. Moreover, the Activity with Raji [2] came to 0%; in the data set with Raji [4] it was 14.3%. The EA activation relative to TPA control with Raji [3] was found to be 80.7%. Besides, the viability at 1000 molar ratio in data set [5] stood at 70%.
For the molecule `C=C(C)[C@@H]1CCC2=C(CC[C@]3(C)[C@@H]([C@@H](CCC=C(C)C)C(=O)O)[C@H](O)C[C@@]23C)[C@@]1(C)CCC(=O)O` [PORICOIC ACID G], in the data set on Raji [1], the Remaining EA activation relative to TPA control was determined as 55.9%. Also, the Activity with Raji [2] was 0%; with Raji [4], 16%. The EA activation relative to TPA control with Raji [3] was found to be 82.8%. In data set [5], the viability at 1000 molar ratio worked out at 70%.
`C=C(CC[C@@H](C(=O)O)[C@H]1[C@H](O)C[C@@]2(C)C3=C(CC[C@]12C)[C@@](C)(CCC(=O)O)[C@H](C(=C)C)CC3)C(C)C` [PORICOIC ACID H]: the Remaining EA activation relative to TPA control in the data set on Raji [1] was 53.8%. In addition, the Activity in the data set with Raji [2] was 0%; in the data set with Raji [4], 15.7%. In addition, the EA activation relative to TPA control in the data set with Raji [3] is 80.8%. The viability at 1000 molar ratio in data set [5] is 70%.
Taken in the same sequence, the figures for `C=C(CC[C@@H](C(=O)O)[C@H]1[C@H](O)C[C@@]2(C)C3=C(CC[C@]12C)[C@@]1(C)CC[C@H](O)C(C)(C)[C@@H]1CC3)C(C)C` [TUMULOSIC ACID] were 64.9%, 0%, 22.7%, 90.5% and 70%.

Broadly, the GI50 is the concentration giving 50% growth inhibition.
